A selection: hits, their analogues and other compounds. The true share with any hit is near 2.9%.
SIRT5 inh – sirtuin-5 (human) deacylase inhibition. Q9NXA8. Purified SirT5, succinyl-peptide AMC, trypsin-coupled fluorescence. inhibition, % at 15 µM. hit rate 1.1% among 330,000; in the data active means inhibition above about 15%; inconclusive means no clear call, values can overlap the other calls
Target sequence (Q9NXA8 whole entry, looked up): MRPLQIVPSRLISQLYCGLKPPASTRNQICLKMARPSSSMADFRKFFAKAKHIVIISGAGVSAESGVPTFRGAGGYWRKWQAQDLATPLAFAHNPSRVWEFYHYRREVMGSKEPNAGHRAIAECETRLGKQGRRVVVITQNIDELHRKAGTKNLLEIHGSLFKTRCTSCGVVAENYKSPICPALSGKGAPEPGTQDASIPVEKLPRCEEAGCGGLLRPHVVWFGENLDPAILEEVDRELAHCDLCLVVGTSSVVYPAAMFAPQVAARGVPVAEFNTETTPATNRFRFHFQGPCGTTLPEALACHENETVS
E-sel inducer – E-selectin induction on HUVECs | activation, % at 7.58 µM | AID 686992 | P16581 | hit rate 0.37% among 260,000 | HUVEC E-selectin immunofluorescence imaging; normalized: neutral wells 0, TNF-alpha wells 100;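 active means mean E-selectin-positive cell signal at least 10% of the positive control, reached in at least 60% of replicates, without over 20% cell loss; inconclusive means no rule given, readout overlaps actives, possibly toxicity-flagged; inactive means the rest, including those meeting only one limit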
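Material: HUVEC primary endothelial cells; Amount: 3,000 cells per well; Dosing: single concentration; Medium: EGM-2 growth medium on 0.1% gelatin-coated wells; Read-out basis: percent E-selectin-positive cells; Signal: immunofluorescence imaging; Control set: TNF-alpha, DMSO.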
DENV2 CPE rescue – DENV2-induced cell death inhibition; CPE inhibition, % at 9.99 µM; hit rate 1.7% among 350,000; DENV2-infected cells, cytopathic effect rescue, plate reader; AID 651640; in the data active means CPE inhibition above about 20%, passing the limit was not always enough; inconclusive means no clear call, values can overlap the other calls; tested in BHK-21 cells;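 further: 0% = median of neutral control wells and 100% = median of positive control wells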
Active calls of the source: *; ? = inconclusive; · = no result given; ! = a repeat was not active.

SMILES | SIRT5 inh | E-sel inducer | DENV2 CPE rescue
COc1cccc(C#Cc2cnc3c(c2)C(=O)N([C@H](C)CO)C[C@@H](C)[C@@H](CN(C)C(=O)C2CC2)O3)c1 | 6 | 0 | 8
CCn1cc(/C=N\NC(=O)c2ccc(Cl)cc2)cn1 | · | 0 | ·
O=C(NC1CCS(=O)(=O)C1)c1ccc2c(c1)OCO2 (configuration not stated) | -1 | 2 | -4
COc1cccc(C#Cc2cnc3c(c2)C(=O)N([C@@H](C)CO)C[C@@H](C)[C@@H](CN(C)C(=O)C2CCC2)O3)c1 | 6 | -1 | 25*
COC(=O)C1CSc2[nH]c(=O)sc2C1c1ccccc1 (configuration not stated) | 1 | · | 12
CCCCCc1nnc(NC(=O)C2COc3ccccc3O2)s1 (configuration not stated) | -4 | -1 | ·
C[C@H]1CN([C@@H](C)CO)C(=O)c2cc(-c3ccccc3)cnc2O[C@@H]1CN(C)C(=O)C1CCCCC1 | -8 | 0 | 47*
COc1ccc(OCCNC(=O)C(Cc2c[nH]c3ccccc23)NC(C)=O)cc1 (configuration not stated) | -3 | · | 5
CC(NC(=O)c1ccc(NC(=O)CC2SC(N3CCCC3)=NC2=O)cc1)c1ccccc1 (configuration not stated) | -3 | 17 | -2
O=C(CCC1CCCN(C(=O)C2CCCC2)C1)NCc1ccc(F)c(F)c1 (configuration not stated) | 6 | · | ·
O=C(COC(=O)c1ccc(Cl)nc1)Nc1ccc(Cl)cc1 | -3 | 0 | -5
CC(C)[C@H](NC(=O)CC1CCCC1)C(=O)N1CCC[C@H]1C(=O)NCCc1ccccc1Cl | -1 | 0 | 5
O=C(CN1C(=O)NC2(CCCC2)C1=O)Nc1ccc(S(=O)(=O)N2CCOCC2)cc1 | 18* | · | 1
O=C(Cc1cccc(NC(=O)C2CCN(C(=O)C3CC3)CC2)c1)Nc1cccc(C(=O)N2CCOCC2)c1 | -1 | 0 | 5
CCCN1C[C@@H](C)[C@@H](OC)CN(C)C(=O)c2cc(NC(=O)C3CCOCC3)ccc2OC[C@H]1C | -1 | 0 | 26*
CSc1cnn(Cc2ccccc2)c(=O)c1SCc1ccccc1 | · | 0 | ·
Cc1cccc(C(=O)OCC(=O)NCc2ccc(Cl)cc2)c1 | -1 | 1 | 29*
CCOc1ccc(N2C(=O)CC(NCCNc3ccc([N+](=O)[O-])cn3)C2=O)cc1 (configuration not stated) | 0 | 0 | -7
COc1ccc(NC(=O)O[C@H]2[C@H](OC(=O)Nc3ccccc3)[C@H](OC(=O)Nc3ccccc3)[C@@H](OC)O[C@@H]2CO)cc1 | 1 | · | -2
Cc1ccc(S(=O)(=O)N(C)C[C@H]2OCCCC[C@@H](C)Oc3ccc(NC(=O)Nc4ccc(C(F)(F)F)cc4)cc3C(=O)N([C@H](C)CO)C[C@@H]2C)cc1 | 0 | · | 67*
CCCC(=O)Nc1ccc2c(c1)OC[C@@H](C)N(C(=O)c1ccccn1)C[C@@H](C)[C@@H](OC)CN(C)C2=O | -1 | 0 | 21*
COC(=O)c1ccc(/C=C/C(=O)O)cc1 | -2 | 1 | -4
CCOP(=O)(c1ccccc1)C(O)c1ccc(F)cc1 (configuration not stated) | -3 | -1 | ·
CCCNC(=O)N1CC2(C1)[C@H](c1ccccc1)[C@@H](CO)N2C(=O)CC1CC1 | -2 | 0 | 18
CCC1=C(OC(=O)N(CC)CC)N2C(=O)OC(=NCCc3c[nH]c4ccccc34)[C@]2(C)[C@H]2C1=CC[C@H]1C(=O)N(CC(=O)OC)C(=O)[C@H]12 | · | 0 | ·
SMILES | SIRT5 inh | E-sel inducer | DENV2 CPE rescue
O=C(N[C@@H]1CC[C@H](CCNS(=O)(=O)Cc2ccccc2)O[C@H]1CO)c1ccc2c(c1)OCO2 | 0 | 0 | 10
CCN(CC(=O)Nc1ccccc1C(F)(F)F)C(=O)c1ccc2c(=O)n3c(nc2c1)CCC3 | 22* | 0 | -4
CCOc1ccccc1C(N)=O | · | · | -11
CCO[C@@H]1OC(C(=O)NCc2nc3ccccc3[nH]2)=C[C@H](c2coc3ccccc3c2=O)[C@H]1CCCO | 0 | 0 | 50*
COc1ccc(/C=N\NC(=O)c2ccccc2)cc1COc1ccc(F)cc1 | -5 | 0 | 2
CCCC(=O)N1CC2(CCN(C)CC2)c2c(n(C)c3cc(OC)ccc23)[C@@H]1CO | · | 0 | 64*
C[C@H](CO)N1C[C@H](C)[C@H](CN(C)C(=O)Nc2cccc(C(F)(F)F)c2)OCc2ccccc2-c2c(n(C)c3ccccc23)C1=O | 4 | 1 | 25*
O=C(C[C@@H]1C[C@@H]2c3cc(NC(=O)Nc4ccccc4)ccc3O[C@@H]2[C@H](CO)O1)NC1CCCC1 | 1 | 0 | 3
O=C(COc1ccc(S(=O)(=O)N2CCOCC2)cc1)NCc1ccco1 | 0 | · | -2
O=C(NCc1cccc(F)c1)Nc1nnc([C@H]2C[C@H](O)[C@@H](CO)O2)s1 | · | -1 | 31*
O=C(C[C@@H]1CC[C@@H]2[C@H](COC[C@H](O)CN2C(=O)c2ccncc2)O1)Nc1ccc(-c2ccccc2)cc1 | 1 | 0 | 5
O=C(c1cccc(S(=O)(=O)N2CCCC2)c1)N1CCCc2ccccc21 | · | · | -2
C[C@@H]1CN([C@@H](C)CO)C(=O)c2cc(C#CCc3ccccc3)cnc2O[C@H]1CN(C)C(=O)Cc1cccnc1 | 2 | 0 | -8
C[C@@H]1CN([C@H](C)CO)C(=O)c2cc(NC(=O)CCC(F)(F)F)ccc2O[C@@H](C)CCCCO[C@H]1CN(C)C(=O)Nc1cccc2ccccc12 | · | 0 | -14
C[C@H](CO)N1C[C@H](C)[C@@H](CN(C)C(=O)Nc2cccc3ccccc23)OCCCC[C@H](C)Oc2ccc(NS(=O)(=O)c3ccc(Cl)cc3)cc2C1=O | 8 | · | -2
CCn1cc(/C=C(\NC(=O)c2cc(OC)c(OC)c(OC)c2)C(=O)NCCN2CCOCC2)c2ccccc21 | -2 | 0 | 2
Cc1ccc(NC(=O)CN(C)C(=O)c2cc(C)on2)cc1 | -3 | · | -6
C[C@@H]1CN([C@@H](C)CO)C(=O)c2cc(C#Cc3cccc(F)c3)cnc2O[C@H]1CN(C)C(=O)C1CCCCC1 | 7 | -1 | 22*!
O=C(CCCNS(=O)(=O)c1cccs1)N1CCN(c2ccc(F)cc2)CC1 | · | 1 | ·
COCCOC(=O)N1C(=O)[C@@]2(c3cc(C#CC4(O)CCCCCC4)ccc31)[C@H](c1ccc(OCCO)cc1)N1[C@H](c3ccccc3)[C@H](c3ccccc3)OC(=O)[C@H]1[C@@H]2C(N)=O | -1 | · | 69*
NC(=S)N=Nc1c(O)n(CCCl)c2ccc(Cl)cc12 | -1 | 0 | 0
O=C(NC(O)C(=O)c1ccccc1)c1ccc(F)cc1 (configuration not stated) | 1 | 41* | 2
CC(C)OC(=O)c1cc(Cl)c(=O)n(Cc2ccc(Cl)cc2Cl)c1 | -1 | 0 | 5
CCS(=O)(=O)N1CCC(C(=O)Nc2cc([N+](=O)[O-])ccc2C)CC1 | -2 | 0 | 15
COc1cccc(-c2ccc3c(c2)O[C@H](CN(C)Cc2cncnc2)[C@H](C)CN([C@@H](C)CO)S3(=O)=O)c1 | -3 | 0 | 28*
